APJ ag: agonists of human apelin receptor APJ, primary screen, CHO-K1 cells, PathHunter beta-arrestin, luminescence; 0% DMSO wells, 100% apelin; activation, % at 20 µM; hit rate 0.11% among 330,000; AID 2520, 2010;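 active means activation more than six SD over the plate average, tested at 20 µM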;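 further: 0% = DMSO alone and 100% = apelin-13 at 10 nM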
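Assay system: CHO-K1 cells stably expressing ProLink-tagged human APJ and arrestin–beta-gal acceptor. Compound dosing: 20 µM single point, 1% DMSO. Times: 16-18 h seeding, 90 min dark compound exposure, 60 min detection. Detection: beta-gal luminescence. Evaluation: APJ–arrestin association signal. Controls: negative DMSO alone, positive Apelin-13 at 10 nM.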
CXCR6 inh: CXCR6 receptor inhibitors, primary screen, cell-based, beta-arrestin, luminescence, CHO-K1 PathHunter, 1536-well; hit rate 0.36% among 360,000; inhibition, % at 20 µM; AID 602244, 2012; in the data active means inhibition above about 34%, passing the limit was not always enough;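 further: antagonist mode with CXCL16 agonist at 10 nM final; 0% = 10 nM CXCL16 with DMSO and 100% = unstimulated wells without agonist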
Target sequence (O00574 whole entry, looked up): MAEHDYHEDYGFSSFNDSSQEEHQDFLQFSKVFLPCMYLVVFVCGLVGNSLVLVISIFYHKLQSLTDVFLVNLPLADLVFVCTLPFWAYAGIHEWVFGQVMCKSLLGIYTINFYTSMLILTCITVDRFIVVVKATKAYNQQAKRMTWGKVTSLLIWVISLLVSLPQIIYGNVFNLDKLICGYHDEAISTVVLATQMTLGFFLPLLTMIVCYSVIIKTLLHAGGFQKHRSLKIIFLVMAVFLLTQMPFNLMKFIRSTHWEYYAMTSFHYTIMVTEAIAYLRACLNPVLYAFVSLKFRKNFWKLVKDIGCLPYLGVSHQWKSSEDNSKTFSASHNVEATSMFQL
EBI2 block: EBI2 receptor antagonists, beta-arrestin recruitment, primary screen, cell-based, luminescence, 7a,25-OHC stimulation, uHTS. inhibition, % at 5 µM. 7a,25-OHC stimulated. hit rate 0.81% among 360,000. G-protein coupled receptor 183 (Homo sapiens), P32249; in the data active means inhibition above about 38%;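 further: enzyme fragment complementation signal reports receptor beta-arrestin coupling in cells; 0% = agonist plus DMSO wells and 100% = wells without agonist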
CCR6 antagonist: CCR6 receptor antagonists, primary screen, cell-based, CHO-K1, luminescence, beta-arrestin, uHTS; CHO-K1 CCR6 PathHunter beta-arrestin, CCL20-stimulated; C-C chemokine receptor type 6 (Homo sapiens), P51684; inhibition, % at 20 µM; hit rate 0.49% among 340,000; AID 493098, 2011;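 active means compounds whose inhibition of the agonist-driven luminescence signal at 20 µM reaches about 50%, limit read from the data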;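 further: cells stimulated with CCL20 at 14 nM final; plate controls were DMSO with CCL20 for no effect and DMSO without agonist for full effect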
Target sequence (P51684 whole entry, looked up): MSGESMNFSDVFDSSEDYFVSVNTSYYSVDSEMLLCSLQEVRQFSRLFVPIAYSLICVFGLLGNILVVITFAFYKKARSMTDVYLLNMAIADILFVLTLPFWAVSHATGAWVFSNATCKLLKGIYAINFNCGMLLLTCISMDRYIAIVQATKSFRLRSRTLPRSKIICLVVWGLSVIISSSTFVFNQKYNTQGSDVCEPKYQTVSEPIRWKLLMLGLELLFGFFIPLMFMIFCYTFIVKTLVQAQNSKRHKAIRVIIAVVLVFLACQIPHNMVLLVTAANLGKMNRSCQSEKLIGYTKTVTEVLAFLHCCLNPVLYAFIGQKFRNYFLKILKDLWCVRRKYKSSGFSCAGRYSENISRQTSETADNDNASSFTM
APJ antagonist: antagonists of human apelin receptor APJ, primary screen, CHO-K1 cells, beta-arrestin complementation, luminescence; AID 2521, 2010; inhibition, % at 20 µM; P35414; hit rate 0.32% among 330,000;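 active means inhibition above about 40% at 20 µM, limit read from the data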;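 further: cells challenged with 10 nM apelin-13 agonist together with compound; plate controls were apelin-13 plus DMSO wells for no effect and DMSO wells lacking apelin-13 for full effect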
CXCR6 confirm: CXCR6 receptor antagonists, confirmation, cell-based, single concentration, beta-arrestin, luminescence; shares compounds with CXCR6 inh; CHO-K1 CXCR6 PathHunter beta-arrestin; inhibition, % at 20 µM; hit rate 65% among 700; AID 602409, 2012;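 active means mean inhibition over four retests above 40%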;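 further: receptor stimulated with 10 nM CXCL16 agonist; beta-galactosidase fragment complementation upon beta-arrestin recruitment to receptor; plate controls were CXCL16 plus DMSO for no effect and DMSO without CXCL16 for full effect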
* marks the source's active call; other numbers are inactive results; nt = no result given. The list is not random: actives were taken first. Their share in the collection is about 1.5%.

SMILES	APJ ag	CXCR6 inh	EBI2 block	CCR6 antagonist	APJ antagonist	CXCR6 confirm
COC(=O)c1[nH]c(=O)c2ccccc2c1OCc1ccccc1	2.3	5.5	-1.1	6.1	8.3	nt
C[C@@H]1CNC(=O)c2c(C(=O)Nc3cccc(Cl)c3)ncn21	nt	-19.8	-3.4	nt	nt	nt
CNC(=O)COc1ccc(Cl)c2cccnc12	-0.8	-5.4	-9.5	-5.2	9.4	nt
Cc1ccc(NC(=S)NNC(=S)NNc2ccccc2)cc1C	nt	39.6*	26.1	nt	nt	36.6
COc1cc(/C=C/C(=O)c2ccc(C)c([N+](=O)[O-])c2)cc(OC)c1O	-6.1	42.7*	24.9	68.5*	37.9	54.9*
Cc1ccc(CN(C)C(=O)C2CCC(=O)N(C3CCCCCC3)C2)cc1 (stereo not drawn)	-2.2	-6.6	9.1	5.5	3.1	nt
O=C(CCS(=O)(=O)CCN1CCOCC1)NCNC(=O)CCS(=O)(=O)CCN1CCOCC1	-4.7	-6.9	7.1	7.5	6.5	nt
COc1ccc(N/C(N)=N/c2nc(C)cc(C)n2)cc1	nt	-7.3	-10.8	nt	nt	nt
CC1=CC(C)(C)N2C(=O)C(=Nc3ccc(O)cc3)c3cccc1c32	-3.3	48.4*	-32.9	48.9	9.9	48.0*
Cc1ccc(OCC(=O)Nc2ccc(N(C)C)cc2)cc1	-2.0	-3.4	0.7	11.9	-26.4	nt
CC(=O)Nc1cccc(-c2csc(C(O)c3ccc(F)c(F)c3)n2)c1 (stereo not drawn)	nt	1.1	-2.8	nt	nt	nt
CC1CCN(S(=O)(=O)N2CCN(C(=O)c3ccc4c(c3)OCO4)CC2)CC1	-2.8	-0.3	-2.3	8.3	12.7	nt
CCC(C)C(CO)NCCCn1cnc2c(OC)ncnc21 (stereo not drawn)	nt	43.3*	-7.4	nt	nt	8.9
CCOC(=O)c1c(C)oc2c1c(C=NCC1CCCO1)c(O)c1ccccc12 (stereo not drawn)	nt	4.9	7.7	9.4	nt	nt
Cn1ccc(C(=O)Oc2ccc(C(=O)Nc3ccc(F)cc3F)cc2)n1	-3.4	3.9	-1.2	-7.8	6.6	nt
Cc1occc1C(=O)NNC(=S)NC(=O)COc1ccc(Cl)cc1Cl	-4.2	41.5*	3.0	47.5	29.0	36.6
C/C(=N\NC(=O)C(c1ccccc1)c1ccccc1)c1ccccn1	-14.0	86.5*	27.5	105.3*	74.9*	107.7*
CCCCn1c(N)c(C(=S)NC(=O)CC(C)(C)C)c(=O)n(C)c1=O	-2.1	38.9*	-5.2	nt	37.6	35.0
NC(=S)NN=C1c2cc(Cl)ccc2-c2c1cc(Cl)cc2[N+](=O)[O-]	nt	42.6*	10.9	76.5*	nt	59.1*
COc1ccc(CN(C)c2ccc(S(=O)(=O)N3CCN(C)CC3)cc2[N+](=O)[O-])cc1OC	-1.6	-5.3	-6.0	11.0	5.7	nt
Cc1cc(Cl)n2c(nc3cc(F)c(F)cc32)c1C#N	nt	43.7*	-4.8	46.8	nt	53.4*
CCCC(C(=O)Nc1ccc2c(C)cc(=O)oc2c1)c1ccccc1 (stereo not drawn)	-1.7	12.6	19.6	3.6	-19.7	nt
CCN(CC)C(=O)Cn1cc(C(=O)C(=O)Nc2ccc3c(c2)OCCO3)c2ccccc21	-3.3	5.9	11.3	10.4	-2.2	nt
O=C1C2C(C(=O)N1/N=C/c1ccc([N+](=O)[O-])o1)C1C=CC2C12CC2 (stereo not drawn)	2.8	-14.1	-11.2	4.3	-70.2	nt
CC(C)Cc1[nH]c(=O)c(C#N)c2c1CCCC2	-1.3	-1.3	12.3	-5.5	16.8	nt
SMILES	APJ ag	CXCR6 inh	EBI2 block	CCR6 antagonist	APJ antagonist	CXCR6 confirm
FC(F)Oc1ccccc1/C=N/n1cnc2ccccc21	-3.8	49.9*	-0.8	-0.1	-2.8	8.0
COc1ccc(CNC(=O)c2nc(S(=O)(=O)Cc3ccccc3)ncc2Cl)cc1	13.1	50.1*	39.8	45.1	8.3	51.9*
Cc1noc(C)c1NC(=O)Nc1cccc2c1O[C@H](CN(C)S(=O)(=O)c1cn(C)cn1)[C@@H](C)CN([C@H](C)CO)C2=O	0.6	45.0*	-2.2	11.2	-6.1	3.1
O=[N+]([O-])c1ccc(Sc2nc3ccccc3o2)c([N+](=O)[O-])c1	9.2	43.4*	-52.8	43.3	-77.7	45.8*
CCN(CC)CCN1CCN(c2cncc(-c3ccc4ccccc4c3)n2)CC1	nt	6.4	-19.4	nt	nt	nt
COC(=O)C1=C(C)N(Cc2ccc(C)cc2)C(=O)/C1=C\c1cc(OC)c(OC)c(OC)c1	-0.9	11.6	37.4	38.4	2.9	nt
CC(C)(C)NC(=O)NC(=O)COC(=O)c1c(F)cccc1Cl	-0.6	40.3*	14.2	8.8	4.4	5.8
O=C(NCc1ccc2c(c1)OCO2)c1nc(S(=O)(=O)Cc2ccccc2F)ncc1Cl	6.2	70.3*	24.1	48.6	17.8	62.1*
Fc1ccc(Sc2nc(-c3ccccc3)nnc2C(F)(F)F)cc1	-5.7	44.6*	22.0	50.1*	34.4	63.2*
CCN1C(=O)[C@H]2[C@@H](c3ccc(C(F)(F)F)cc3)N[C@]3(CCCN(Cc4ccco4)C3=O)[C@H]2C1=O	nt	54.9*	-2.8	nt	nt	-8.3
Cc1nn(-c2ccccn2)c2c1C(c1c(F)cccc1Cl)C1=C(N2)c2ccccc2C1=O (stereo not drawn)	-3.2	nt	nt	nt	23.1	nt
CCN1CCN(C(=O)c2cc3ccc(OC)cc3[nH]2)CC1	-2.3	0.6	23.7	1.2	7.3	nt
CCOC(=O)c1cc([N+](=O)[O-])cc([N+](=O)[O-])c1Sc1ncnc2nc[nH]c12	nt	45.2*	-43.5	nt	nt	33.5
CN1c2ccc([N+](=O)[O-])cc2N(C)C1(C)c1ccccc1 (stereo not drawn)	-8.6	42.7*	16.9	54.2*	28.3	38.1
Cc1cccc(C2=NNC(=O)C(c3ccc(Cl)cc3)C2)c1 (stereo not drawn)	-3.0	-1.6	23.5	-2.4	16.0	nt
CCOC(=O)c1ccc(NC(=S)NC(=O)c2cncc(Br)c2)cc1	-7.4	42.0*	0.5	59.5*	37.7	21.3
COc1ccccc1N(C)S(=O)(=O)c1ccc(C(=O)N(C)Cc2cccc(F)c2)cc1	nt	-0.3	5.7	nt	nt	nt
CC1=CC(=O)C=C(C)C1=NOS(=O)(=O)c1ccccc1	nt	18.0	-7.3	-15.4	nt	nt
O=C1CC(Sc2nnnn2-c2ccccc2)C(=O)N1c1cccc(Cl)c1 (stereo not drawn)	-1.0	94.0*	7.4	nt	26.9	59.2*
O=C1N(Cc2ccccc2)CC2(Br)COCOC12O (stereo not drawn)	nt	-3.3	2.5	9.6	nt	nt
C=C1C(=O)C23CCC4C(C)(C(=O)OC)CCCC4(C)C2CCC1(O)C3 (stereo not drawn)	nt	79.0*	77.5*	86.0*	nt	89.1*
Nc1cc(=O)[nH]c(SCC(=O)Nc2ccc(Cl)c(Cl)c2)n1	-4.1	43.1*	0.9	2.8	-2.5	5.2
O=C1/C(=C/c2cccc(O)c2)SC(=S)N1CC1CCCO1 (stereo not drawn)	-4.3	6.5	-6.6	6.8	8.0	nt
